From article PMC6847114 (Nucleic Acids Research, 2019)

What was measured:
[1] = ref [52]; cited from earlier work
[2] = ref [53],[54]; cited from earlier work
[3] = system: HeLa cells; type: cell-based; conditions: Ru 100 μM + HCPs 300 μM; for Nuclear uptake of [Ru(bpy)2(dppz)]^2+ in full medium: full medium containing serum, CLSM
[4] = n-Octanol/aqueous partitioning; type: physicochemical; conditions: n-octanol / Tris–HCl buffer 10 mM pH 7.4, Ru 100 μM
In short: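 Shake-flask partitioning of the Ru complex between n-octanol and aqueous Tris–HCl (10 mM, pH 7.4), run with or without highly chlorinated phenols (penta-, tetra- or trichlorophenols) at different Ru:phenol ratios. The complex was quantified in each phase by UV-vis absorbance. Ion-pair lipophilicity is reported as n-octanol-phase absorption intensity at Ru/phenol 1:10, multiplied by 10.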

Row | SMILES | log Kow [1] | pKa [2] | Nuclear uptake of [Ru(bpy)2(dppz)]^2+ in full medium [3] | Cellular and nuclear uptake of [Ru(bpy)2(dppz)]^2+ by luminescence ([3]; serum-free medium, flow cytometry and CLSM) | Lipophilicity of the ion-pairing complex formed with [Ru(bpy)2(dppz)]Cl2 [4]
1 | Oc1cc(Cl)c(Cl)c(Cl)c1Cl [2,3,4,5-TeCP, 2,3,4,5-tetrachlorophenol] | 4.95 | 5.64 | facilitated | most effective | least hydrophobic
2 | Oc1c(Cl)c(Cl)c(Cl)c(Cl)c1Cl [PCP, pentachlorophenol] | 5.01 |  | facilitated |  | most lipophilic
